Bioassay records from PubChem BioAssay.
In the library only some 2.6% were active in any assay of this set; here they are far more common.
dFosB activator = mouse delta FosB homodimer activation; 0.99% of 340,000 active; activation, % at 25 µM; AID 493131; purified delta FosB, TAMRA-CDK5 oligo fluorescence polarization; percent of positive-control signal above neutral wells;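 active = mean activation above about 17%, with every replicate also reaching it, limit read from the data, passing the limit was not always enough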
SR-BI DiI-HDL act = activators of SR-BI mediated HDL lipid uptake; activation, % at 12.5 µM; 0.096% of 320,000 active; CHO ldlA[mSR-BI] cells, DiI-HDL uptake fluorescence, 3 h; 100 = double the neutral-control signal;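 active = mean replicate activation of at least 60% and every replicate at or above 60%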;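 note: 0% = median plate neutral-control signal and 100% = twice that signal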
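System: LDL receptor-deficient CHO ldlA cells overexpressing murine SR-BI | Timing: 3 h uptake period with compound, 37 °C | Medium: HEPES-buffered (25 mM, pH 7.4) F12 plus 0.5% BSA | Dosing: Single-point compound dose | Signal: Bottom-read fluorescence, 550/595 nm | Read-out: Retained DiI signal reflecting DiI-HDL uptake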
Xi reactivation = reactivates the inactive X chromosome in mouse fibroblasts. XiGFP mouse fibroblasts, % GFP-positive cells imaging, 3 d; cells co-treated with 5-aza-dC sensitizer; scaled so ellipticine positive control = 100%. activation, % at 7.58 µM. 0.055% of 360,000 active;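 active = mean normalized replicate activation at least 10% and every replicate at or above 10%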;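 note: 0% = median of on-plate neutral control wells and 100% = ellipticine 6 µM median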
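material = 68-5-11 XiGFP fibroblast line | medium = DMEM plus 5-aza-dC sensitizer | schedule = 3 days compound exposure | benchmarks = positive control ellipticine, 6 µM final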
SR-BI DiI inh = blocks mouse SR-BI lipid uptake from DiI-HDL | ldlA[mSR-BI] CHO cells, DiI-HDL uptake fluorescence, 3 h | Q61009 | AID 488896 | 0.96% of 320,000 active | inhibition, % at 12.5 µM;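 active = mean replicate inhibition of at least 70% and a set share of replicates each scoring 70 or more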;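 note: 0% = median of neutral control wells and 100% = median of positive control wells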
Target sequence (Q61009 whole entry, looked up): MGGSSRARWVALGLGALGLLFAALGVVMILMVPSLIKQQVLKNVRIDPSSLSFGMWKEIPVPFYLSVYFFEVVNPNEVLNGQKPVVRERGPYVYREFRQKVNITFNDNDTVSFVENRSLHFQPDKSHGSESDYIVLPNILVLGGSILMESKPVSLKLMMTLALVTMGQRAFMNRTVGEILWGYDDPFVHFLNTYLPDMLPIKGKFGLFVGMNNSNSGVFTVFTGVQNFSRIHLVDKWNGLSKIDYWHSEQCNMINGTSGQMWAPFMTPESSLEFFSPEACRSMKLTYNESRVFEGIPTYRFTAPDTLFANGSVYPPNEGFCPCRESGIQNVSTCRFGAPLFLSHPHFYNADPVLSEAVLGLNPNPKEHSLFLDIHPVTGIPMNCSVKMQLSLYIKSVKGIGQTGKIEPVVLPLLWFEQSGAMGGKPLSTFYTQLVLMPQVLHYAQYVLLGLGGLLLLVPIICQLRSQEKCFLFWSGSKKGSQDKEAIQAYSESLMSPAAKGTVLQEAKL
Ecoli rRNA inh = inhibitors of bacterial rRNA selective over humanized ribosomes; E. coli WT GFP vs humanized-ribosome RFP mutants, fluorescence, 24 h; hits give low values; DMSO median 0, no signal -100; GFP signal change (wild-type ribosome), % (test concentration not listed); 1.6% of 350,000 active; AID 720706;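 active = significant combined selectivity score with lowered wild-type GFP, culture density cut under 30%, mutant RFP and density less affected; inactive = any of these conditions unmet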
PvdQ inh = blocks Pseudomonas aeruginosa PvdQ acylase activity; purified PvdQ acylase, fluorescence plate reader; inhibition, % at 10 µM; 0.063% of 340,000 active; in the data active = inhibition above about 30%, passing the limit was not always enough;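 note: 0% = vehicle neutral wells and 100% = reference inhibitor wells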
Active calls of the source: *; i = inactive; x = no result shown.

SMILES	dFosB activator	SR-BI DiI-HDL act	Xi reactivation	SR-BI DiI inh	Ecoli rRNA inh	PvdQ inh
O=C(Nc1nccs1)C1(c2ccc(Cl)cc2)CC1	1	9	0	-9	8	-13
CC1Cc2ccccc2N1C(=O)COC(=O)c1ccc(O)cc1 (stereo unspecified)	-8	x	0	x	-5	26
C[C@@H]1CN([C@@H](C)CO)C(=O)Cc2cc(NS(=O)(=O)c3cccs3)ccc2O[C@@H]1CN(C)C(=O)Nc1cccc2ccccc12	x	x	0	x	-4	x
O=C(CSc1ccccn1)N/N=C/c1cc([N+](=O)[O-])ccc1O	-2	x	0	x	-19*	-17
Cc1onc(-c2ccccc2Cl)c1C(=O)Nc1nn[nH]n1	4	13	x	-13	-31*	-1
COc1ccc(/C=N/NC(=O)c2ccccc2)cc1CN1CCN(c2ccc(F)cc2)CC1	2	-5	x	5	x	16
COc1ccc(NC(=O)c2[nH]c(C)c(C(C)=O)c2C)cc1Cl	-21	-75	x	75*	x	-9
O=[N+]([O-])c1cccc2ccc(/C=C/c3ccc(F)cc3)nc12	-1	-46	x	46	x	-1
CCC(C(=O)Nc1nc(C)c(C(=O)OC)s1)c1ccccc1 (stereo unspecified)	0	x	0	x	8	-1
CC1CCc2sc(NC(=O)c3ccc(N4C(=O)CCC4=O)cc3)c(C(N)=O)c2C1 (stereo unspecified)	7	-59	0	59	8	-8
CC(=O)Nc1cncc(-c2ccccc2C(C)=O)n1	x	x	0	x	-52	x
CCN(CC)C(=O)c1ccc(S(=O)(=O)Cc2ccc(C)cc2)c([N+](=O)[O-])c1	-6	-22	0	22	-5	-13
COc1ccc(-c2csc(NC(=O)[C@H](C)N3C(=O)C4CC=CCC4C3=O)n2)cc1OC (stereo partly specified)	-7	-71	-1	71*	-13	-16
COc1ccccc1C(=O)Nc1ccccc1C(=O)NC1CCCCC1	-13	-11	0	11	-1	8
COc1cccc(NC(=O)c2nn(C)c(C(=O)Nc3cccc(OC)c3)c2[N+](=O)[O-])c1	-2	-3	0	3	-40*	-3
Cc1cc([N+](=O)[O-])ccc1NC(=O)Nc1ccccc1F	7	-94	0	94*	6	7
CCCCCn1c(N)c(-c2nc3ccccc3s2)c2c([N+](=O)[O-])nn(CC)c(=O)c21	-3	-83	x	83*	x	2
C[C@H](CO)N1C[C@H](C)[C@H](CN(C)Cc2ccc(Cl)c(Cl)c2)Oc2ccc(NC(=O)Nc3ccc(C(F)(F)F)cc3)cc2C1=O	x	x	-1	x	2	x
Cc1ccc2sc(NC(=O)c3cccc(N4C(=O)CCC4=O)c3)nc2c1C	-5	-94	0	94*	3	-12
CO[C@@H]1CC[C@H]2CCOc3c(C#N)cccc3C(=O)N(C)C[C@H](C)C(=O)N(C)C[C@@H]1O2	x	x	0	x	3	x
COc1ccc(F)cc1S(=O)(=O)N1CCC(C(N)=O)CC1	-4	2	x	-2	x	-14
Cc1ccc(OCCSc2ncnc3sc(C)c(C)c23)cc1C	0	950*	x	i	x	-11
O=C(COc1ccc(Br)cc1)NCC1COc2ccccc2O1 (stereo unspecified)	-12	4	0	-4	-13	-9
CCOC(=O)C1CCN(C(=O)/C=C/c2ccc(S(=O)(=O)N3CCOCC3)cc2)CC1	1	63*	0	-63	2	-21
COc1ccc2c3c([nH]c2c1)[C@@H](CO)N(C(=O)NC(C)C)CC31CN(C(=O)c2ccncc2)C1	x	x	0	x	0	x
SMILES	dFosB activator	SR-BI DiI-HDL act	Xi reactivation	SR-BI DiI inh	Ecoli rRNA inh	PvdQ inh
COCCN(C(=O)CCC(=O)Nc1cc(C)on1)C(C(=O)NC1CCCC1)c1ccccc1F (stereo unspecified)	-12	x	0	x	0	10
CCOCC(=O)Nc1nc2ccc(OCC)cc2s1	-1	9	x	-9	x	-18
N#C/C(=C\Nc1ccccc1O)c1nc2ccccc2o1	-1	-113	0	113*	-52	3
O=C(Nc1cc(Sc2ccccn2)cc([N+](=O)[O-])c1)c1ccc([N+](=O)[O-])cc1	-2	-90	x	90*	x	5
COc1ccc(CNC(=O)Nc2ccc([N+](=O)[O-])cc2)cc1	7	-13	0	13	0	-6
CCN(c1ccc(OC)cc1)S(=O)(=O)c1ccc2c(c1)NC(=O)CS2	-7	2	0	-2	-27*	10
C=CCn1nnnc1SCC(=O)Nc1ccccc1C(=O)OC	4	-30	x	30	x	3
COc1ccc(Nc2ccnc3ccccc23)cc1	5	2	x	-2	x	10
CC[C@@H](C)[C@H](CNC)NC[C@@H](Cc1cccc2ccccc12)NCCc1cccc(C(F)(F)F)c1	19*	38	0	-38	-59	2
CC[N+](CC)(CC)CCCCOc1ccc2c(c1)C(=O)c1cc(OCCCC[N+](CC)(CC)CC)ccc1-2	55*	6	0	-6	-54*	0
O=C(NN1C(=O)/C(=C/c2cccs2)SC1=S)c1ccncc1	-10	14	0	-14	-29*	-11
CCOC(=O)COc1c(Br)cc(/C=C2\SC(=O)N(CC(=O)N3CCCC3)C2=O)cc1OC	-2	-72	x	72*	x	-4
CCCOc1ccc(Br)cc1/C=N/NC(=O)c1cc(OC)c(OC)c(OC)c1	-7	-76	0	76*	x	-7
CCCCN1CC(N2CCN(Cc3ccccc3)CC2)CS1(=O)=O (stereo unspecified)	x	x	0	x	-32*	x
Cc1ccc(CSc2nnc(C(F)(F)F)n2Cc2ccc(F)cc2)cc1	-4	19	x	-19	-27*	-7
COc1ccc(/C=N/NC(=O)c2ccc(Br)cc2)c(OC)c1	-3	-83	0	83*	18	-6
Cc1nc([N+](=O)[O-])c(Br)n1CC(=O)c1ccc(F)cc1	0	x	0	x	-33*	-9
COc1ccc(C(=O)O)cc1S(=O)(=O)N(C)CCc1cccnc1	-3	x	x	x	x	-4
COc1ccccc1-c1cc(C(=O)N/N=C/c2ccc(C)s2)c2ccccc2n1	-3	-77	x	77*	x	-11
Cc1ccc(-c2onc3ccc(C(=O)/C=C/N(C)C)cc23)cc1	-13	-29	0	29	10	-12
C=CCN(c1ccccc1)S(=O)(=O)c1cccc(C(=O)NCC(c2ccc(F)cc2)N2CCOCC2)c1 (stereo unspecified)	-11	4	0	-4	-10	14
C[C@@H]1CCCCO[C@H](CN(C)C(=O)Nc2cccc3ccccc23)[C@@H](C)CN([C@H](C)CO)C(=O)c2cc(NC(=O)Nc3cccc4ccccc34)ccc2O1	x	x	0	x	3	x
